The source of these data is ChEMBL document CHEMBL1153887, “Cyclocondensation reaction of heterocyclic carbonyl compounds. Part XIII: synthesis and cytotoxic activity of some 3,7-diaryl-5-(3,4,5-trimethoxyphenyl)pyrazolo[4,3-e][1,2,4]triazines” (Eur J Med Chem, 2009).

For assay [1], the system named is K562. Nature of the assay: Cytotoxicity against human paclitaxel-resistant K562 cells after 72 hrs by MTT assay. The class given is functional, cell-based. The conditions noted are these: K562, 72 h. The gist of the method:
(§1)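 Cells seeded at 2500–30,000 cells/well and left 24 h at 37 °C, 5% CO₂, then fourfold dilution series in duplicate for 72 h. MTT for 4 h, formazan dissolved in 10% SDS (pH 5.5), OD read at 540 nm against controls. Mean of three independent experiments.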

Assay [2] has as its system A549. Nature of the assay: Cytotoxicity against human A549 cells after 72 hrs by MTT assay. The conditions noted are these: A549, 72 h. The assay is classed as functional, cell-based.
Assay [3] concerns K562. The experiment in a line: Cytotoxicity against human K562 cells after 72 hrs by MTT assay. The conditions noted are these: K562, 72 h. The class given is functional, cell-based.
Assay [4] deals with CCRF-CEM. The experiment in a line: Cytotoxicity against human daunorubicin-resistant CEM cells after 72 hrs by MTT assay. The assay is classed as cell-based. The gist of the method:
as §1

Assay [5] concerns CCRF-CEM. The experiment in a line: Cytotoxicity against human CEM cells after 72 hrs by MTT assay. The assay is classed as cell-based.

With `COc1ccc(-c2n[nH]c(=O)c(Cc3cc(OC)c(OC)c(OC)c3)n2)cc1`, the IC50 came to 19.9 µM in assay [1]; 9.31 µM in assay [2]; 3.07 µM in assay [3]; 13.3 µM in assay [4]; 3.15 µM in assay [5].
For `COc1ccc(-c2nnc3c(n2)c(-c2cc(OC)c(OC)c(OC)c2)nn3-c2ccc(OC)cc2)cc1`, in that order: 229 µM, 113 µM, 186 µM, 118 µM and 124 µM.
For the molecule `COc1ccc(-c2n[nH]c(=O)c(/C(=N/Nc3ccc(Cl)cc3)c3cc(OC)c(OC)c(OC)c3)n2)cc1`, the IC50 in assay [1] is 238 µM; in assay [2], 18.5 µM; in assay [3], 41.3 µM; in assay [4], 50.1 µM; in assay [5] it was 20.2 µM.
Consider `COc1cc(-c2nnc3c(n2)c(-c2cc(OC)c(OC)c(OC)c2)nn3-c2cc(OC)c(OC)c(OC)c2)cc(OC)c1OC`, for which the IC50 in assay [1] was found to be 250 µM; in assay [2] it was 194 µM; in assay [3], 241 µM; in assay [4], 201 µM; in assay [5], 246 µM.
With `COc1cccc(N/N=C(\c2cc(OC)c(OC)c(OC)c2)c2nc(-c3ccccc3)n[nH]c2=O)c1`, the IC50 in assay [1] was determined as 13.7 µM; in assay [2], 8.3 µM; in assay [3] it was 12.7 µM; in assay [4], 19.3 µM; in assay [5], 8.6 µM.
For `COc1cc(/C=C(/NC(=O)c2ccccc2)C(=O)NN)cc(OC)c1OC`, in that order: 162 µM, 164 µM, 162 µM, 121 µM and 124 µM.
